Reference: ChEMBL document CHEMBL4808167, “Design, Synthesis, and Evaluation of Small Molecule Gαq/11 Protein Inhibitors for the Treatment of Uveal Melanoma” (J Med Chem, 2021)
The source made the active and inactive calls. The calls are words filed in the database; no cut-off is given here. Starred links: 1 amine or outer side, 2 acyl side, 3 side chain; linkers in the order of their positions; H or OH if unused. Positions of bridges follow the written chain, without caps; N, C: chain ends. Non-standard residues stand in square brackets, D forms with d. Residues, ends and D or L forms follow the SMILES beside them. *: point of attachment. Leu(3R-OH,Nα-propionyl) = CCC(=O)N[C@H](C(=O)*)[C@H](O)C(C)C; X1 = CC(C)[C@@H](O[*:3])[C@H](N[*:1])C(=O)[*:2]; NMeT = CN[C@H](C(=O)O)[C@@H](C)O; dPhLac = O=C(O)[C@H](O)Cc1ccccc1; NMeA = CN[C@@H](C)C(=O)O; NMeDha = C=C(NC)C(=O)O

Columns and labels:
GNAQ/GNA11 [1] = biological target: T1, GNAQ/GNA11 (Homo sapiens, UniProt P50148+P29992); experiment: Inhibition of Galphaq/11 (unknown origin); format: protein assay
T1 sequence (P50148 whole entry): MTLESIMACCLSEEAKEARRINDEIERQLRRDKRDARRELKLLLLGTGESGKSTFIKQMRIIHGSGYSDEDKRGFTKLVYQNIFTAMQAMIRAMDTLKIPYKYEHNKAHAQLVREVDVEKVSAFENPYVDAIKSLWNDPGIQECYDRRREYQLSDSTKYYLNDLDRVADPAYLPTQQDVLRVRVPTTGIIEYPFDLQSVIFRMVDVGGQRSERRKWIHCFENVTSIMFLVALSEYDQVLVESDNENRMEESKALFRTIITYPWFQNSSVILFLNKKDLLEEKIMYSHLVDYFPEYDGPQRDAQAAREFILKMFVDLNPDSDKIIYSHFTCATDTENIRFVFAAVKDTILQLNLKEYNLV
T1 sequence (P29992 whole entry): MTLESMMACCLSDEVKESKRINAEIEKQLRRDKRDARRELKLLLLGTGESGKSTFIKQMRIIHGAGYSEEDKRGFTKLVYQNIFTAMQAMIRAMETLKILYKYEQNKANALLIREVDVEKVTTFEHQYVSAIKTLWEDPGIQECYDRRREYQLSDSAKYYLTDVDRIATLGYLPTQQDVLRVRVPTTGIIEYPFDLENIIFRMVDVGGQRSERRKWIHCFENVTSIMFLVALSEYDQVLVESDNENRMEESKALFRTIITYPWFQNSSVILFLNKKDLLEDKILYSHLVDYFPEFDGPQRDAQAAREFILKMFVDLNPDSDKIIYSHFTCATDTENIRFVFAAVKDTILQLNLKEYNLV
Procedure, shortened: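 Carbachol-stimulated IP₁ accumulation in CHO cells stably expressing the M₁ receptor, read by HTRF. Cells (2 × 10⁴/well) in assay buffer with 0.2% BSA were preincubated with compound for 1 h at 37 °C. Carbachol (final 9 μM, ~EC₈₀) was then added with LiCl (final 20 mM) for 1 h at 37 °C plus 1 h at room temperature. Values are % inhibition at 10 μM or IC₅₀, three independent experiments.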

[2] = biological target: T2, GNAQ/GNA11 (Homo sapiens) (UniProt P50148+P29992); experiment: Inhibition of Galphaq/11 (unknown origin) expressed in CHO cells coexpressing M1 receptor assessed as reduction in carbachol-induced IP1 accumulation at 10 uM preincubated for 1 hr followed by carbachol stimulation and measured after 1 hr by HTRF assay relative to control; format: cell-based; settings: time 2.0 hrs
GNAQ/GNA11 [3] = biological target: T1, GNAQ/GNA11; experiment: Inhibition of Galphaq/11 (unknown origin) expressed in CHO cells coexpressing M1 receptor assessed as reduction in carbachol-induced IP1 accumulation preincubated for 1 hr followed by carbachol stimulation and measured after 1 hr by HTRF assay; format: cell-based
[4] = Antiproliferative activity against human 92.1 cells assessed as inhibition of cell growth after 72 hrs by CCK8 assay; format: functional, cell-based; settings: Homo sapiens, 921, 72 h
Procedure, shortened: (§1)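 92.1 or MP41 cells in RPMI-1640 with 10% FBS were seeded at 3 × 10³ cells/well. Exposed to serial concentrations for 72 h at 37 °C, 5% CO₂. CCK-8 added for 1−4 h, absorbance read at 450 nm. IC₅₀ from concentration−response curve fit, mean ± SD.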

[5] = Antiproliferative activity against human MP41 cells assessed as inhibition of cell growth after 72 hrs by CCK8 assay; format: functional, cell-based; settings: MP41, 72 h; procedure, shortened: as §1
[6] = biological target: T2, GNAQ/GNA11 (Homo sapiens); experiment: Binding affinity to Galphaq/11 (unknown origin) expressed in HEK293 cells cotransfected with AT1R/Galphaq-RLuc8/ Ggamma2-venus/Gbeta1 assessed as inhibition of Ang-II induced-BRET signal at 100 uM preincubated for 1 hr followed by Ang-II addition by BRET assay; format: cell-based
Procedure, shortened: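 HEK293 cells transiently transfected with AT₁R, Gαq-RLuc8, Gγ2-Venus and untagged Gβ1. Replated 24 h later, washed with HBS, starved 10 min, then pretreated with compound for 1 h at 37 °C. AngII added, followed by coelenterazine. BRET ratio taken as Venus emission (520−570 nm) over RLuc8 emission (370−480 nm). Mean ± SD, n = 3.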

CHO [7] = experiment: Induction of morphological changes in chinese hamster CHO cells overexpressing M1 receptor at 10 to 20 uM after 2 hrs by light microscopic analysis; format: cell-based, Cricetulus griseus; settings: dose 10-20 µM
Procedure, shortened: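 CHO-M₁ cells were treated with compound at 10 or 20 μM for 2 h, and changes in cell morphology were examined by microscopy.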

CHO [8] = experiment: Cytotoxicity against chinese hamster CHO cells overexpressing M1 receptor assessed as cell viability at 1.25 to 20 uM after 2 to 24 hrs by CCK8 assay; format: cell-based, Cricetulus griseus; settings: dose lower 1.25 µM, time lower 2 hrs, dose upper 20 µM, time upper 24 hrs
Procedure, shortened: (§2)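 CHO cells stably expressing the M₁ receptor were treated with a range of compound concentrations for 2 h or 24 h. Viability measured by CCK-8 and given as percentage. Mean ± SD of three independent experiments.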

CHO [9] = experiment: Cytotoxicity against chinese hamster CHO cells overexpressing M1 receptor assessed as cell viability at 5 uM after 2 hrs by CCK8 assay; format: cell-based, Cricetulus griseus; procedure, shortened: as §2
[10] = biological target: T2, GNAQ/GNA11 (Homo sapiens); experiment: Inhibition of Galphaq/11 (unknown origin) expressed in HEK293 cells cotransfected with AT1R assessed as inhibition of Ang-II induced calcium release at 100 uM preincubated for 30 mins followed by Ang-II addition by Fluo-4AM dye based fluorescence assay; format: cell-based
Procedure, shortened: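 HEK293 cells transfected with AT₁R, washed in HBSS with 0.1% BSA and loaded with Fluo-4 AM for 1 h at 37 °C. Washed, then pretreated with compound at 100 μM for 30 min. AngII at varying concentrations added 20 s into the fluorescence recording. Mean ± SD, n = 3.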

921 [11] = experiment: Inhibition of cell migration in human 921 cells at 15 uM incubated for 48 hrs by transwell migration assay; format: functional, cell-based
Procedure, shortened: (§3)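 92.1 or MP41 cells (1 × 10⁴/well) seeded in serum-free medium in the upper transwell chamber, with 20% FBS medium below. Left overnight, then treated 48 h. Non-migrated cells swabbed off; cells on the lower side stained with crystal violet 30 min and counted by light microscopy (×40 for migration, ×100 for invasion). Mean ± SD, n = 3.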

MP41 [12] = experiment: Inhibition of cell migration in human MP41 cells at 15 uM incubated for 48 hrs by transwell migration assay; format: functional, cell-based
Procedure, shortened: (§4)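 Transwell migration: 92.1 and MP41 cells (RPMI-1640, 10% FBS) seeded 1 × 10⁴/well in upper chamber in serum-free medium, 20% FBS medium below; overnight at 37 °C, then compound for 48 h. Non-migrated cells swabbed off; lower cells crystal violet-stained 30 min, counted by light microscopy. Mean SD of three independent experiments.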

MP41 [13] = experiment: Inhibition of cell migration in human MP41 cells at 30 uM incubated for 48 hrs by Transwell migration assay; format: functional, cell-based; procedure, shortened: as §4
921 [14] = experiment: Inhibition of cell invasion in human 921 cells at 5 to 15 uM incubated for 48 hrs by transwell assay; format: functional, cell-based; settings: dose 5-15 µM; procedure, shortened: as §3
MP41 [15] = experiment: Inhibition of cell invasion in human MP41 cells at 5 to 15 uM incubated for 48 hrs by transwell assay; format: functional, cell-based; settings: dose 5-15 µM; procedure, shortened: as §3
[16] = Antitumor activity against human MP41 cells xenografted in nude BALB/c mouse assessed as tumor growth inhibition at 10 mg/kg, ip administered for once daily for 21 days and measured every 3 days; format: functional; settings: 504 h, time 21 day, read-out: TGI
Procedure, shortened: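 MP41 tumours were passaged subcutaneously mouse-to-mouse in nude BALB/c mice (6−8 weeks, 20−25 g). Tertiary recipients randomized, n = 8/group, given 10 or 30 (mg/kg)/d ip or vehicle for 21 days. Tumour size (V = A × B² × π/6, caliper) and body weight taken every 3 days; tumours excised and weighed on day 22. TGI computed versus the vehicle group.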

Row | SMILES | inhibition [2] | IC50 [4] | IC50 [5] | other results
1 | C=C1C(=O)N[C@@H](C)C(=O)N(C)[C@@H](C)C(=O)N[C@@H]([C@H](OC(=O)[C@@H](NC(=O)CC)[C@H](O)C(C)C)C(C)C)C(=O)N(C)[C@@H]([C@@H](C)OC)C(=O)O[C@H](C(C)C)[C@H](NC(C)=O)C(=O)O[C@H](Cc2ccccc2)C(=O)N1C (Ac-[X1][dPhLac][NMeDha]A[NMeA][X1](Leu(3R-OH,Nα-propionyl))[NMeT](Me); ester 1-C) |  |  |  | IC50 (GNAQ/GNA11 [1]): 0.032 µM
2 | N[C@@H](Cc1ccc(O)cc1)C(=O)N1CCn2cc(-c3ccccc3)nc2[C@@H]1CC1CCCCC1 | 34% | 10.7 µM | 22.6 µM | IC50 (GNAQ/GNA11 [3]): 48.6 µM
3 | N[C@H](CSSC[C@@H](N)C(=O)N1CCn2cc(-c3ccccc3)nc2[C@@H]1CC1CCCCC1)C(=O)N1CCn2cc(-c3ccccc3)nc2[C@@H]1CC1CCCCC1 | 25.8% | 6.8 µM | 10.5 µM | Activity [6]: Active; Activity (CHO [7]): Toxic; Activity (CHO [8]): Toxic; Activity (CHO [9]): Toxic; Activity [10]: inactive; inhibition 921 [11]: Active; inhibition (MP41 [12]): Active; inhibition (MP41 [13]): Active; inhibition 921 [14]: Active; inhibition (MP41 [15]): Active; inhibition in vivo at 10 mg/kg [16]: 35.9%
4 | C[C@@H]1c2nc(-c3ccccc3)cn2CCN1C(=O)[C@@H](N)CS | 6% | > 100 µM | > 100 µM | 
5 | C[C@@H](O)[C@H](N)C(=O)N1CCn2cc(-c3ccccc3)nc2[C@@H]1CC1CCCCC1 | 10.7% | > 100 µM | > 100 µM | 
6 | N[C@@H](CS)C(=O)N1CCn2cc(-c3ccccc3)nc2[C@H]1Cc1ccccc1 | 19.5% | 25.8 µM | 20 µM | 
7 | CC[C@@H](C)[C@H](N)C(=O)N1CCn2cc(-c3ccccc3)nc2[C@H]1CC(C)C | 6.5% | > 100 µM | > 100 µM | 
8 | NC(=O)CC[C@H](N)C(=O)N1CCn2cc(-c3ccccc3)nc2[C@@H]1CC1CCCCC1 | 18.5% | 87.2 µM | > 100 µM | 
9 | CC(C)C(=O)N1CCn2cc(-c3ccccc3)nc2[C@@H]1C(C)C | 9.9% | > 100 µM | > 100 µM | 
10 | CC(C)[C@@H]1c2nc(-c3ccccc3)cn2CCN1C(=O)[C@@H](N)CCCCN | 11.7% | > 100 µM | > 100 µM | 
11 | CC(C)[C@H]1c2nc(-c3ccccc3)cn2CCN1C(=O)[C@@H](N)CCCCN | 5.3% | > 100 µM | > 100 µM | 
12 | CC(C)C[C@@H]1c2nc(-c3ccccc3)cn2CCN1C(=O)[C@@H](N)CCCCN | 1.3% | > 100 µM | > 100 µM | 
13 | NC(=O)C[C@H](N)C(=O)N1CCn2cc(-c3ccccc3)nc2[C@@H]1CC1CCCCC1 | 19.8% | > 100 µM | > 100 µM | 
14 | CC(C)C(=O)N1CCn2cc(-c3ccccc3)nc2[C@@H]1CC1CCCCC1 | 44.2% | 42.3 µM | > 100 µM | 
15 | CC(C)[C@H]1c2nc(-c3ccccc3)cn2CCN1C(=O)[C@@H](N)Cc1ccc(O)cc1 | 6.6% | > 100 µM | > 100 µM | 
16 | C[C@H](O)C(=O)N1CCn2cc(-c3ccccc3)nc2[C@@H]1CC1CCCCC1 | 22.5% | > 100 µM | 56.3 µM | 
17 | N[C@@H](CS)C(=O)N1CCn2cc(-c3ccccc3)nc2[C@@H]1CC1CCCCC1 | 32.6% | 4.8 µM | 2.3 µM | Activity [6]: Active; Activity [10]: inactive; inhibition 921 [11]: Active; inhibition (MP41 [12]): Active; inhibition (MP41 [13]): Active; inhibition 921 [14]: Active; inhibition (MP41 [15]): Active
18 | N[C@@H](Cc1c[nH]cn1)C(=O)N1CCn2cc(-c3ccccc3)nc2[C@@H]1CC1CCCCC1 | 24.7% | 91.9 µM | > 100 µM | 
19 | CC(C)[C@@H]1c2nc(-c3ccccc3)cn2CCN1C(=O)[C@@H](N)CS | 48.4% | 62.7 µM | > 100 µM | 
20 | CC[C@@H](C)[C@H](N)C(=O)N1CCn2cc(-c3ccccc3)nc2[C@@H]1C(C)C | 1.8% | > 100 µM | > 100 µM | 
21 | N[C@@H](CO)C(=O)N1CCn2cc(-c3ccccc3)nc2[C@@H]1CC1CCCCC1 | 29.3% | 78.4 µM | > 100 µM | 
